Test results published in ChEMBL document CHEMBL1145054, “Enantioselective syntheses and cytotoxicity of N,O-nucleosides” (J Med Chem, 2003).

Assays:
HL-60 [1] = assay: Cytotoxic concentration required to cause 50% toxicity in HL-60 cell lines at 24 hours; assay type: functional; settings: Homo sapiens, HL-60, 24 h
How it was run: (§1)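 Cells were exposed under optimal culture conditions to 8–512 μM test agent or to control medium for the stated time. Viability was scored by trypan blue exclusion. CC50 is the concentration causing 50% toxicity, determined from two or more experiments.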

HL-60 [2] = assay: Cytotoxic concentration required to cause 50% toxicity in HL-60 cell lines at 48 hours; assay type: functional; settings: Homo sapiens, HL-60, 48 h; how it was run: as §1
HL-60 [3] = assay: Apoptotic concentration required to cause apoptosis in 50% of HL-60 cell lines at 24 hours; assay type: functional, cell-based; settings: Homo sapiens, HL-60, 24 h
How it was run: (§2)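 Cells were exposed under optimal culture conditions to 8–512 μM test agent or to control medium for the stated time. They were then stained with acridine orange, and over 600 cells were counted by fluorescence microscopy. Cells counted as apoptotic had uniformly stained nuclei with chromatin condensation and nuclear fragmentation. AC50 is the concentration giving 50% apoptosis, determined from two or more experiments.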

HL-60 [4] = assay: Apoptotic concentration required to cause apoptosis in 50% of HL-60 cell lines at 48 hours; assay type: functional, cell-based; settings: Homo sapiens, HL-60, 48 h; how it was run: as §2
MOLT-3 [5] = assay: Apoptotic concentration required to cause apoptosis in 50% of Molt-3 cell lines at 24 hours; assay type: functional, cell-based; settings: Homo sapiens, MOLT-3, 24 h; how it was run: as §2
MOLT-3 [6] = assay: Apoptotic concentration required to cause apoptosis in 50% of Molt-3 cell lines at 48 hours; assay type: functional, cell-based; settings: Homo sapiens, MOLT-3, 48 h; how it was run: as §2
MOLT-3 [7] = assay: Apoptotic concentration required to cause apoptosis in 50% of Molt-3 cell lines at 72 hours; assay type: functional, cell-based; settings: Homo sapiens, MOLT-3, 72 h; how it was run: as §2
MOLT-3 [8] = assay: Cytotoxic concentration required to cause 50% toxicity in Molt-3 cell lines at 24 hours; assay type: functional; settings: Homo sapiens, MOLT-3, 24 h; how it was run: as §1
MOLT-3 [9] = assay: Cytotoxic concentration required to cause 50% toxicity in Molt-3 cell lines at 48 hours; assay type: functional; settings: Homo sapiens, MOLT-3, 48 h; how it was run: as §1
MOLT-3 [10] = assay: Cytotoxic concentration required to cause 50% toxicity in Molt-3 cell lines at 72 hours; assay type: functional; settings: Homo sapiens, MOLT-3, 72 h; how it was run: as §1
THP-1 [11] = assay: Apoptotic concentration required to cause apoptosis in 50% of THP-1 cell lines at 24 hours; assay type: functional, cell-based; settings: Homo sapiens, THP-1, 24 h; how it was run: as §2
THP-1 [12] = assay: Cytotoxic concentration required to cause 50% toxicity in THP-1 cell lines at 24 hours; assay type: functional; settings: Homo sapiens, THP-1, 24 h; how it was run: as §1
U-937 [13] = assay: Apoptotic concentration required to cause apoptosis in 50% of U-937 cell lines at 24 hours; assay type: functional, cell-based; settings: Homo sapiens, U-937, 24 h; how it was run: as §2
U-937 [14] = assay: Apoptotic concentration required to cause apoptosis in 50% of U-937 cell lines at 48 hours; assay type: functional, cell-based; settings: Homo sapiens, U-937, 48 h; how it was run: as §2
U-937 [15] = assay: Apoptotic concentration required to cause apoptosis in 50% of U-937 cell lines at 72 hours; assay type: functional, cell-based; settings: Homo sapiens, U-937, 72 h; how it was run: as §2
U-937 [16] = assay: Cytotoxic concentration required to cause 50% toxicity in U-937 cell lines at 24 hours; assay type: functional; settings: Homo sapiens, U-937, 24 h; how it was run: as §1
U-937 [17] = assay: Cytotoxic concentration required to cause 50% toxicity in U-937 cell lines at 48 hours; assay type: functional; settings: Homo sapiens, U-937, 48 h; how it was run: as §1
U-937 [18] = assay: Cytotoxic concentration required to cause 50% toxicity in U-937 cell lines at 72 hours; assay type: functional; settings: Homo sapiens, U-937, 72 h; how it was run: as §1

O=c1[nH]c(=O)n(C2CCNO2)cc1F (stereo not drawn)
CC50 (HL-60 [1]): > 1000 µM | CC50 (HL-60 [2]): > 1000 µM | AC50 (HL-60 [3]): > 1000 µM | AC50 (HL-60 [4]): > 1000 µM | AC50 (MOLT-3 [5]): 329 µM | AC50 (MOLT-3 [6]): 96 µM | AC50 (MOLT-3 [7]): 13 µM | CC50 (MOLT-3 [8]): > 1000 µM | CC50 (MOLT-3 [9]): 806 µM | CC50 (MOLT-3 [10]): 366 µM | AC50 (THP-1 [11]): > 1000 µM | CC50 (THP-1 [12]): > 1000 µM | AC50 (U-937 [13]): > 1000 µM | AC50 (U-937 [14]): 123 µM | AC50 (U-937 [15]): 3 µM | CC50 (U-937 [16]): > 1000 µM | CC50 (U-937 [17]): > 1000 µM | CC50 (U-937 [18]): 687 µM
